The inhibition is the drop in the measured response relative to a control, in per cent. The term half-life denotes the time needed for the level to fall by half in the phase considered. Low values mean fast loss, high ones slow loss.

The values that follow come from ChEMBL document CHEMBL1137646, “Intracellular metabolism and persistence of the anti-human immunodeficiency virus activity of 2',3'-didehydro-3'-deoxy-4'-ethynylthymidine, a novel thymidine analog” (Antimicrob Agents Chemother, 2007).

The test system of data set [1] is RKO. As to the kind of experiment: Induction of thymidylate kinase expression in human RKO cells expressing Tet-On gene after 48 hrs by Western blotting relative to control. It counts as functional. An outline of the steps:
(§1)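 Tet-On TMPK RKO cells were grown with doxycycline at 0, 50 or 3,000 ng/ml to induce TMPK. Expression was assessed by Western blotting with actin as the internal control.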

Data set [2] concerns RKO. Description: Induction of thymidylate kinase expression in human RKO cells expressing Tet-On gene after 48 hrs by Western blotting. It counts as functional, cell-based. An outline of the steps:
as §1
On the technique in general: In western blotting, separated proteins are transferred to a membrane and probed.

Data set [3] has as its system RKO. Description: Induction of 3-phosphoglycerate kinase expression in human RKO cells expressing Tet-On gene at 100 ng/ml after 72 hrs by Western blotting relative to control.
Data set [4] relates to Human immunodeficiency virus 1. As to the kind of experiment: Antiviral activity against 0.1 MOI HIV1 3B infected in human TZM-b1 cells assessed as inhibition of viral replication after 24 hrs by luciferase assay. It counts as functional, organism-based. An outline of the steps:
(§2)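 TZM-bl cells in phenol red-free RPMI 1640 were infected with HIV-1 IIIB (MOI 0.1) at the time of adding drug at various concentrations, and drug and virus stayed together for 24 h. Lysate luciferase was measured with uninfected background subtracted, in quintuple wells. Inhibition was the mean signal relative to drug-free infected cells.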

The test system of data set [5] is Human immunodeficiency virus 1. Description: Antiviral activity against 0.1 MOI HIV1 3B infected in human TZM-b1 cells assessed as inhibition of viral replication at 0.18 uM after 24 hrs by luciferase assay. It counts as functional. The conditions noted are these: Human immunodeficiency virus 1, 3B, TZM-b1, 24 h. An outline of the steps: (§3)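 TZM-bl cells were plated at 0.5 x 10^4 per well in phenol red-free RPMI 1640 and allowed to adhere 15-18 h at 37°C. After a medium change, drug was added with quintuple wells per concentration, and cells were infected at the same time with HIV-1 IIIB at MOI 0.1. After 24 h, cells were lysed and luciferase was read minus the uninfected background. Values are percentage of mean luminescence in drug-free wells.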

The test system of data set [6] is Human immunodeficiency virus 1. As to the kind of experiment: Antiviral activity against 0.1 MOI HIV1 3B infected in human TZM-b1 cells assessed as inhibition of viral replication at 0.14 uM after 24 hrs by luciferase assay. It counts as functional. As to conditions: Human immunodeficiency virus 1, 3B, TZM-b1, 24 h. An outline of the steps: as §3
Data set [7] relates to Human immunodeficiency virus 1. As to the kind of experiment: Antiviral activity against 0.1 MOI HIV1 3B in 24 hrs pretreated human TZM-b1 cells infected 48 hrs post drug removal assessed as inhibition of viral replication at 0.04 to 0.18 uM measured 24 hrs postinfection by luciferase assay. It counts as functional, organism-based. The procedure, abridged:
(§4)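 TZM-bl cells (kept in DMEM) were plated at 0.5 x 10^4 per well in phenol red-free RPMI 1640 and left to adhere 15-18 h at 37°C. They were then exposed to drug for 24 h with quintuple wells per concentration. Medium was changed to remove drug, and cells were infected with HIV-1 IIIB at MOI 0.1 at 0, 24 or 48 h after removal. Luciferase was read 24 h post-infection after subtracting the uninfected background. Inhibition is expressed relative to drug-free control wells.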

Data set [8] has as its system Human immunodeficiency virus 1. Description: Antiviral activity against 0.1 MOI HIV1 3B in 24 hrs pretreated human TZM-b1 cells infected 24 hrs post drug removal assessed as inhibition of viral replication at 0.04 to 0.18 uM measured 24 hrs postinfection by luciferase assay. It counts as functional, organism-based. An outline of the steps: as §4
The test system of data set [9] is Human immunodeficiency virus 1. As to the kind of experiment: Antiviral activity against 0.1 MOI HIV1 3B infected in human TZM-b1 cells assessed as inhibition of viral replication at 0.11 uM after 24 hrs by luciferase assay. As to conditions: Human immunodeficiency virus 1, 3B, TZM-b1, 24 h. It counts as functional. The procedure, abridged:
as §3

A short description of data set [10]: Half life in plasma of HIV1-infected patient administered as single dose. It counts as ADME, cell-free. As to conditions: human.
In data set [11] the test system is Human immunodeficiency virus 1. Description: Antiviral activity against 0.1 MOI HIV1 3B in 24 hrs pretreated human TZM-b1 cells infected 0 hr post drug removal assessed as inhibition of viral replication at 0.18 uM measured 24 hrs postinfection by luciferase assay. It counts as functional. As to conditions: Human immunodeficiency virus 1, 3B. The procedure, abridged:
as §4

The nature of data set [12]: Half life in plasma of HIV1-infected patient. The conditions noted are these: human. It counts as ADME, cell-free.
For data set [13], the system named is CCRF-CEM. Description: Drug metabolism in human CEM cells assessed as radioactive zidovudine monophosphate accumulation at 2 uM assessed per 10^6 cells. It counts as ADME, cell-based. The conditions noted are these: TDE = time-dependent effect. An outline of the steps:
(§5)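 CEM cells (2 x 10^7/ml) in RPMI 1640 with 10% dialyzed FBS were incubated at 37°C with 2 µM [3H]analog (75 mCi/mmol) and harvested at 2, 4, 8, 12, 16 and 24 h. Cells were washed in ice-cold PBS with 20 µM dipyridamole and extracted with 15% TCA. Neutralized extracts were separated on a Partisil SAX column with an H2O to 300 mM potassium phosphate gradient and radiometric detection, reported as pmol/10^6 cells, mean ± SD of three experiments.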

Data set [14] relates to CCRF-CEM. Description: Drug metabolism in human CEM cells assessed as radioactive 2', 3'-didehydro-3'-deoxy-4'-ethynylthymidine diphosphate accumulation at 2 uM assessed per 10^6 cells. It counts as ADME, cell-based. The conditions noted are these: TDE = time-dependent effect. An outline of the steps:
as §5

For data set [15], the system named is CCRF-CEM. Description: Drug metabolism in human CEM cells assessed as radioactive stavudine triphosphate accumulation at 2 uM assessed per 10^6 cells. It counts as ADME, cell-based. The conditions noted are these: TDE = time-dependent effect. The procedure, abridged:
as §5

The subject of data set [16] is CCRF-CEM. Description: Drug metabolism in human CEM cells assessed as radioactive stavudine monophosphate accumulation at 2 uM assessed per 10^6 cells. The conditions noted are these: TDE = time-dependent effect. It counts as ADME, cell-based. The procedure, abridged: as §5
Data set [17] concerns CCRF-CEM. As to the kind of experiment: Stability in human CEM cells assessed as intracellular radioactive phosphorylated metabolite accumulation at 2 uM incubated for 24 hrs measured after 8 hrs of compound removal assessed per 10^6 cells. It counts as ADME, cell-based. The procedure, abridged: (§6)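 CEM cells were loaded with 2 µM [3H]analog (75 mCi/mmol) for 24 h, washed, and resuspended in drug-free medium. Intracellular metabolites were then measured by SAX-HPLC with radiometric detection at 0, 2, 4, 8, 12 and 24 h after removal. Values are pmol/10^6 cells, mean ± SD of three experiments.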

Data set [18] has as its system Human immunodeficiency virus 1. As to the kind of experiment: Antiviral activity against 0.1 MOI HIV1 3B infected in human TZM-b1 cells assessed as inhibition of viral replication at 2 uM after 24 hrs by luciferase assay. It counts as functional. As to conditions: Human immunodeficiency virus 1, 3B, TZM-b1, 24 h. The procedure, abridged: as §2
For data set [19], the system named is CCRF-CEM. Description: Drug metabolism in human CEM cells assessed as radioactive stavudine monophosphate accumulation at 2 uM after 12 hrs assessed per 10^6 cells. It counts as ADME, cell-based. The procedure, abridged:
as §5

Data set [20] deals with CCRF-CEM. Description: Drug metabolism in human CEM cells assessed as radioactive zidovudine diphosphate accumulation at 2 uM assessed per 10^6 cells. The conditions noted are these: TDE = time-dependent effect. It counts as ADME, cell-based. An outline of the steps:
as §5

For data set [21], the system named is CCRF-CEM. Description: Drug metabolism in human CEM cells assessed as radioactive 2', 3'-didehydro-3'-deoxy-4'-ethynylthymidine triphosphate accumulation at 2 uM assessed per 10^6 cells. It counts as ADME, cell-based. As to conditions: TDE = time-dependent effect. An outline of the steps: as §5
Data set [22] deals with CCRF-CEM. Description: Drug metabolism in human CEM cells assessed as radioactive 2', 3'-didehydro-3'-deoxy-4'-ethynylthymidine monophosphate accumulation at 2 uM assessed per 10^6 cells. It counts as ADME, cell-based. The conditions noted are these: TDE = time-dependent effect. An outline of the steps: as §5
In data set [23] the test system is Human immunodeficiency virus 1. Description: Antiviral activity against 0.1 MOI HIV1 3B in 24 hrs pretreated human TZM-b1 cells infected 24 hrs post drug removal assessed as inhibition of viral replication at 1 to 6 uM measured 24 hrs postinfection by luciferase assay.
Data set [24] deals with CCRF-CEM. As to the kind of experiment: Drug metabolism in human CEM cells assessed as radioactive zidovudine triphosphate accumulation at 2 uM assessed per 10^6 cells. It counts as ADME, cell-based. The conditions noted are these: TDE = time-dependent effect. The procedure, abridged: as §5
Data set [25] has as its system CCRF-CEM. Description: Drug metabolism in human CEM cells assessed as radioactive stavudine diphosphate accumulation at 2 uM assessed per 10^6 cells. It counts as ADME, cell-based. As to conditions: TDE = time-dependent effect. The procedure, abridged: as §5
Data set [26] has as its system CCRF-CEM. As to the kind of experiment: Drug metabolism in human CEM cells assessed as radioactive stavudine diphosphate accumulation at 2 uM after 12 hrs assessed per 10^6 cells. It counts as ADME, cell-based. An outline of the steps: as §5
For data set [27], the system named is CCRF-CEM. Description: Drug metabolism in human CEM cells assessed as radioactive stavudine triphosphate accumulation at 2 uM after 12 hrs assessed per 10^6 cells. It counts as ADME, cell-based. An outline of the steps:
as §5

The test system of data set [28] is CCRF-CEM. Description: Stability in human CEM cells assessed as intracellular radioactive triphosphate metabolite accumulation at 2 uM incubated for 24 hrs measured after 24 hrs of compound removal assessed per 10^6 cells. It counts as ADME, cell-based. The procedure, abridged: as §6
In data set [29] the test system is Human immunodeficiency virus 1. As to the kind of experiment: Antiviral activity against 0.1 MOI HIV1 3B in 24 hrs pretreated human TZM-b1 cells infected 24 hrs post drug removal assessed as inhibition of viral replication at 1 to 6 uM measured 24 hrs postinfection by luciferase assay. It counts as functional, organism-based. An outline of the steps: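 TZM-bl cells were plated in phenol red-free RPMI 1640, allowed to adhere 15–18 h at 37°C, then exposed to a range of drug concentrations for 24 h. Medium was changed to remove extracellular drug, and cells were infected with HIV-1 IIIB (MOI 0.1) at 0, 24 or 48 h after removal. Luciferase was read 24 h post-infection with uninfected-cell background subtracted, in quintuple wells, and expressed relative to no-drug wells.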

Data set [30] has as its system Human immunodeficiency virus 1. As to the kind of experiment: Antiviral activity against 0.1 MOI HIV1 3B infected in human TZM-b1 cells assessed as inhibition of viral replication at 6 uM after 24 hrs by luciferase assay. As to conditions: Human immunodeficiency virus 1, 3B, TZM-b1, 24 h. It counts as functional. The procedure, abridged: as §2

Active and inactive are the calls of the source.

As for `C[C@H]1c2cccc(O)c2C(=O)C2=C(O)[C@]3(O)C(=O)C(C(N)=O)=C(O)[C@@H](N(C)C)[C@@H]3[C@@H](O)[C@@H]21.O` [DOXYCYCLINE], the “fold change (FC)” value in data set [1] is 5; in [3] it was 3. Besides, the Activity result in data set [2] is “Dose-dependent effect”.

Consider `Cc1ccnc2c1NC(=O)c1cccnc1N2C1CC1` [NEVIRAPINE], for which the inhibition entry in data set [4] was “Dose-dependent effect”. The values for the inhibition at 0.18 µM in data set [5] and in data set [11] were 50% and < 50%, respectively. Besides, in data set [6], the inhibition at 0.14 µM stood at 50%. Besides, the inhibition result in data set [7] and in data set [8] was “inactive” in each case. Also, in data set [9], the inhibition at 0.11 µM was found to be 50%. Also, the half-life in data set [10] and in data set [12] was 1800 min in each case.

On to `Cc1cn([C@H]2C=C[C@@H](CO)O2)c(=O)[nH]c1=O` [STAVUDINE], for which the Activity result in [13] is on record as “tde”; in [14], “tde”; in data set [15], “tde”; in data set [16], “tde”; in data set [19] it was 1.2 pmol; in data set [20], “tde”. Also, the Activity entry in data set [21] is recorded as “tde”; in data set [22], “tde”; in [24], “tde”; in data set [25], “tde”; in data set [26], 1.2 pmol; in data set [27], 1.2 pmol. Besides, the inhibition entry in [4] was “Dose-dependent effect”. Moreover, the Stability is on record as 0.2 pmol in [17] and “Unstable” in [28]. Further, the inhibition at 2 µM in data set [18] was 50%. The inhibition result in data set [23] and in [29] was “inactive” each time. Besides, in [30], the inhibition at 6 µM was determined as 50%.
